Assay results: the EternaBench riboswitch data

Test system: MS2 coat protein
Assay: apparent Kd, MS2 coat protein; higher = weaker binding; RNA-MaP array; FMN 200 µM where present
Procedure, shortened: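 Each design was made on Illumina sequencing-chip clusters by stalled E. coli RNA polymerase and titrated with SNAP-549-labelled MS2 coat protein from 0.7 or 1.5 nM, doubling to 3 µM, in the absence and then the presence of constant ligand. The buffer was 100 mM Tris-HCl pH 7.5, 80 mM KCl, 4 mM MgCl2, BSA, DTT, yeast tRNA and Tween-20. The apparent Kd is the median of filtered per-cluster fits of binding curves, with green signal normalised to red-channel RNA signal and control-cluster median Fmax.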

[1] = designed as: ON switch for flavin mononucleotide, no ligand
[2] = ligand present: flavin mononucleotide, designed as: ON switch for flavin mononucleotide
[3] = designed as: OFF switch for flavin mononucleotide, no ligand
[4] = ligand present: flavin mononucleotide, designed as: OFF switch for flavin mononucleotide

| Sequence | apparent Kd [1] [nM] | apparent Kd [2] [nM] | apparent Kd [3] [nM] | apparent Kd [4] [nM] |
| --- | --- | --- | --- | --- |
| CGCUGCCACGCAGGAUAUGCAUUGGAUUCCAAUGCAGAAGGGCGAUUACAUGAGGAUCACCCAUGUGUCGGCAGUGAAGAAGAG | 590 | 44.8 |  |  |
| CGCUGUUGCGCAGGAUAUGCAUUGGAUUACAAUGCAGAAGGGCGAUUACAUGAGGAUCACCCAUGUGUAGACAGUGAAGAAGAG | 300 | 37.2 |  |  |
| CGCUUUGUACAUGAGGAUCACCCAUGUUAAUAUGUGGUAGUCAGAAGGCAUUGUUUGAGAUAUUAUGAGGAUAUGAUUAGUCUG | 73.2 | 43.6 |  |  |
| CGGAGACAUGAGGAUCACCCAUGUCGUCGUCACAGAGGAUAUGGGAGCGUCAGGGACGCAUCAGAAGGCUGAAAGC | 32.5 | 19.1 |  |  |
| CGGAGGUCAGGAUAUGCAUGGCGGGACUUGCGUCGUGGCGUGCAGAAGGGACAUGAGGAUCACCCAUGUGGAGC |  |  | 82.2 | 145 |
| CGGAUCAAUACAGGAUAUGGUGACGCACAUGAGGAUCACCCAUGUCCGCAGCGUGCUAAGCACGCCCAGAAGGGUAUUGAUUCG | 738 | 68.3 |  |  |
| CGGAUUAUGUGAGGAUAUAAUCGUUUCCAUUGAUUAGAAGGCACAUGAGGAUCACCCAUGUGGCAUGUAAAGCCAUGUGACGCG |  |  | 108 | 109 |
| CGGCCGCUACGCCGGCUCGACGCACAGGAUAUGCAGUUACAUGAGGAUCACCCAUGUGGCCAUGUGCAGAAGGGUGAUUCGCGA | 135 | 43.6 |  |  |
| CGGCGCUGUCGAGAGGAUAUGCGGUGAUGGACAUGAGGAUCACCCAUGUUAGCGAUAGCAUCACGGUAGAAGGCUCUACGGCUUG | 46.3 | 15.5 |  |  |
| CGGCGCUGUCGAGAGGAUAUGCGGUGAUGGACAUGAGGAUCACCCAUGUUAGCGAUAGCAUUACGGUAGAAGGCUCUAUAGUUGC | 362 | 93.2 |  |  |
| CGGCUCGGAGAGGAUAUGCAGGCCAACGGCACUGCAGAAGGUUCAACAUGAGGAUCACCCAUGUGAUUUCAACU |  |  | 23.6 | 33.5 |
| CGGGAAGUCGUAGGAUAUGGUGAUGUACAUGAGGAUCACCCAUGUCCGUCUUCUCUCACAAGAUGCCAGAAGGACGACCUCCGG | 770 | 97.8 |  |  |
| CGGGAAGUCGUAGGAUAUGGUGAUGUACAUGAGGAUCACCCAUGUCCGUCUUCUCUCACAAGAUGCCAGAAGGGCGACUCCCGG | 641 | 317 |  |  |
| CGGGAGUCAGGAUAUACGAACAUGUCGCCAGAUGUCAAGGUACAUGAGGAUCACCCAUGUAGAAGGGAGGAGAU |  |  | 80.6 | 72.7 |
| CGGGCAAUGUCCGAGACAUGAGGAUCACCCAUGUUAGCAGCACAGGAUAUCAUGUUUUGUAAAGGUGAGAAGGGUGAUUGCAUC | 273 | 139 |  |  |
| CGGGUCAACAUGAGGAUCACCCAUGUACUGCUAAUGCAGUCACAGGAUAUCUUCGGUAGAUUAGAAGAGAAGGGUGAUGCCCAG | 136 | 117 |  |  |
| CGGUACACAGGAUAUAACGUCUGCAACAUGAGGAUCACCCAUGUUGUCCAAACGUUGCGGUUAGAAGGGUGGGCGC |  |  | 30.7 | 70.8 |
| CGGUUAUAUCGAGGAUAUAAGUCUAGGACAUGAGGAUCACCCAUGUAUGUCUUAGAAGGCGAUAUAACCAGCCUGUUACAGGCA | 29.3 | 6.32 |  |  |
| CGUAGGAUCCAGAAGGCAUGAACAUGAGGAUCACCCAUGUCAAAAUACAUGAGGAUAUGGAUCCUACGAAAAGUGCGAAAGCAC | 5.11 | 4.38 |  |  |
| CGUAUGUGAGGAUAUGACAAUGGUAUCUUCGGAUACCAUUGUCAGAAGGUACAUGAGGAUCACCCAUGUAGAUC |  |  | 27.1 | 59.9 |
| CGUCCACAUGAGGAUCACCCAUGUUAGGAUAUAAACGCCGUAGUCCAAGGACGGGCCUUUAGAAGGAGCGCGGG |  |  | 13.9 | 25.6 |

| Sequence | apparent Kd [1] [nM] | apparent Kd [2] [nM] | apparent Kd [3] [nM] | apparent Kd [4] [nM] |
| --- | --- | --- | --- | --- |
| CGUCGAUACCAGAAGGACAUGAGGAUCACCCAUGUAGGAUAUGGGUGACCGGGAUAGUGGACACAGCGCCCGGGCACAUGCGAC | 13.6 | 8.19 |  |  |
| CGUCUGUCAGGAUAUAGUUACGUAGACAUGAGGAUCACCCAUGUGACGUGGGACUAGUGACUAGAAGGGACGAACG |  |  | 22.3 | 52.5 |
| CGUGAACGGACGCACUGUUUCCACAUGAGGAUCACCCAUGUGAAGGAUAUGACUGGCGCCACUUGUUAGAAGGUCACUGGGCGA |  |  | 39.8 | 71.1 |
| CGUGCGUAUGUGAGGAUAUGCUGGUCCUUGGAUCAGCAGAAGGCACAUGAGGAUCACCCAUGUGGUGUCGUACA |  |  | 273 | 20.1 |
| CGUGUCAUCGAGAAGGCCUCAACAUGAGGAUCACCCAUGUUGUAAUAUGGGAGGAUAUCGAUGAUACAGCUACGUUUCGUAGCG | 19.1 | 6.07 |  |  |
| CGUUAAUAUCGAGGAUAUGUCUAGACACAUGAGGAUCACCCAUGUAUGUGUAUAGAAGGCGAUAUUAACAGCAUGUUACAUGCC | 45.5 | 16.3 |  |  |
| CGUUAAUAUCGAGGAUAUGUCUAGACACAUGAGGAUCACCCAUGUAUGUGUAUAGAAGGCGAUAUUAACAGCAUGUUACAUGCG | 38.3 | 16.7 |  |  |
| CGUUGGUCAGGAUAUGGUGGGCUGGUGAGAGGGCCGGGUGGCUAGAAGGGACAUGAGGAUCACCCAUGUACGGC |  |  | 40.4 | 28.2 |
| CGUUGGUUAGGAUAUAGCCUCCUGGUGGGAAGGCCGGGUGGCUAGAAGGAACAUGAGGAUCACCCAUGUAUGGA |  |  | 62.6 | 33.3 |
| CGUUGUUCCGCAGGAUAUGCAUUGGAUUACAAUGCAGAAGGGCGAUAACAUGAGGAUCACCCAUGUGUGGACAAUGAGGAAGAG | 792 | 55.2 |  |  |
| CGUUUAUUUAUGGGUUUAUAUUAUGAGGAUAUCAAUAUUUUAUACAUGAGGAUCACCCAUGUUACUGAGAAGGCAUAAUUAACG | 10.9 | 6.44 |  |  |
| CUAAAUCAUGUAGGAUAUGCGUGGCGAAGCUAUGCAGAAGGACAUGAGGAUCACCCAUGUUUUUCCGUCUGCGUACAGACGGAA |  |  | 259 | 260 |
| CUAACACAUGAGGAUCACCCAUGUGAGGAUAUGCGUACGUUGUCCGUAGGCGACGUGCGCAGAAGGCGCUUGGU |  |  | 55.8 | 62.8 |
| CUAGUACAUGAGGAUCACCCAUGUCAGGAUAUUGGAUAUGACAUGGAAAACAUGUUUACAAGAAGGGACUAUAG |  |  | 285 | 290 |
| CUAUACAUAUCAGGAUAUCUAUUUCCUACAUGAGGAUCACCCAUGUAGAGGAUCACCCAUGUAAAGGAGAAGGGAUAUGUAUAG | 105 | 20.9 |  |  |
| CUAUAUAAUACCUCAUGUACAUGAGGAUCACCCAUGUUAACUAAGGAUAUAUUUAUAUUAAUAAAGUAGAAGGUAGUACUAUUU |  |  | 23.4 | 18.8 |
| CUAUAUAAUACCUCAUGUACAUGAGGAUCACCCAUGUUAACUUAGGAUAUAUUUAUAUUGAUAGAGUAGAAGGAAGUACUAUUU |  |  | 15.8 | 13.8 |
| CUAUCAAGCAAGGAUAUGCAAAUAAUUAUUUAUGCAGAAGGUGCAACAUGAGGAUCACCCAUGUUUCUGGGUUU |  |  | 57.4 | 89.6 |
| CUAUUGGCAGGAUAUGCUUUUUUAGACAUGAGGAUCACCCAUGUGAUGAAUUUUGGGUUUGCAGAAGGGCCUGAGU |  |  | 67.1 | 100 |
| CUAUUGGUAACAGGAUAUAUGAGUCCUACAUGAGGAUCACCCAUGUAGGUGGUCAAACGUGAUUAGUAGAAGGGUUACCAAUAG | 12.2 | 6.18 |  |  |
| CUCAAGUCAGGAUAUCCAGCUGUGUUCCGGGACUCGUAGUUGGAGAAGGGACAUGAGGAUCACCCAUGUCAGCC |  |  | 32.3 | 67.8 |
